Screens: PubChem, Broad Institute
Wnt act = activators of Wnt/beta-catenin signaling; Wnt/beta-catenin reporter cell assay, activator, plate reader; AID 743398; 1.2% of 300,000 active; activation, % at 9.35 µM; in the data active means activation above about 30%, passing the limit was not always enough; inconclusive means no clear call, values can overlap the other calls;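 further: 0% = neutral control wells and 100% = positive control wells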
SR-BI HDL uptake = inhibitors of mouse SR-BI mediated HDL lipid uptake | AID 488896 | inhibition, % at 12.5 µM | 0.96% of 320,000 active | ldlA[mSR-BI] CHO cells, DiI-HDL uptake fluorescence, 3 h | Q61009;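 active means mean replicate inhibition of at least 70% and a set share of replicates each scoring 70 or more; inconclusive means meets just one of the two criteria; inactive means fails both criteria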;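 further: 0% = median of neutral control wells and 100% = median of positive control wells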
Target sequence (Q61009 whole entry, looked up): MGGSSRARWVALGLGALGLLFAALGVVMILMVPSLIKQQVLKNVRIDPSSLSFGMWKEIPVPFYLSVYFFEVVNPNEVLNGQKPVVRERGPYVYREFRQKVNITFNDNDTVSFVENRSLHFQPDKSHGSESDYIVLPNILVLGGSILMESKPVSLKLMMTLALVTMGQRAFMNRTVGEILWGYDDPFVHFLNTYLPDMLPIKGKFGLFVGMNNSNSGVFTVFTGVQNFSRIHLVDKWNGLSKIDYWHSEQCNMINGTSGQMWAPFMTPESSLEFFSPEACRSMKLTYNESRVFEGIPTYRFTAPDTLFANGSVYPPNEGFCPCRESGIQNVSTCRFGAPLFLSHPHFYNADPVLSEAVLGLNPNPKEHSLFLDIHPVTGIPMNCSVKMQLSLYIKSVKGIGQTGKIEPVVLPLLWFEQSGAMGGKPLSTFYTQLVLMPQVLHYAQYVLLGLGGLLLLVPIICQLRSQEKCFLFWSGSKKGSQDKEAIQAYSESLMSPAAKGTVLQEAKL
HSF1 activator = increases HSF-1 driven luciferase reporter signal | NIH3T3-HGL HSF-1 luciferase reporter, MG132, 8 h; 100% = twice DMSO control signal | activation, % at 9 µM | 1.7% of 300,000 active | AID 504408;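 active means mean replicate activation of at least 50% with a set share of replicates each reaching 50%; inconclusive means only one of those two conditions met; inactive means mean below 50% and too few replicates reaching it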;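 further: 0% = median of the neutral control wells and 100% = twice that signal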
MITF act = activators of MITF-driven TRPM1 promoter activity in SK-MEL-5 cells; SK-MEL-5 TRPM1-promoter luciferase, 24 h; % of positive control, neutral wells = 0; activation, % at 12.5 µM; 0.75% of 300,000 active;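 active means mean activation of at least 80% with every replicate also reaching 80%; inconclusive means mean reaches 80% but some replicate falls short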;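 further: 0% = neutral control wells and 100% = parthenolide positive control wells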
SR-BI DiI-HDL act = SR-BI HDL lipid transfer activation | CHO ldlA[mSR-BI] cells, DiI-HDL uptake fluorescence, 3 h; 100 = double the neutral-control signal | activation, % at 12.5 µM | 0.096% of 320,000 active | AID 504775;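 active means mean replicate activation of at least 60% and every replicate at or above 60%; inconclusive means mean or all-replicate condition met, but not both; inactive means mean below 60% and not all replicates reaching 60%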;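 further: 0% = median plate neutral-control signal and 100% = twice that signal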
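System: LDL receptor-deficient CHO ldlA cells overexpressing murine SR-BI | Timing: 3 h uptake period with compound, 37 °C | Medium: HEPES-buffered (25 mM, pH 7.4) F12 plus 0.5% BSA | Dosing: Single-point compound dose | Signal: Bottom-read fluorescence, 550/595 nm | Read-out: Retained DiI signal reflecting DiI-HDL uptake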
Numbers without * were called inactive; ? = inconclusive; · = no result shown. In the library only some 3.6% were active in any assay of this set; here they are far more common.

SMILES | Wnt act | SR-BI HDL uptake | HSF1 activator | MITF act | SR-BI DiI-HDL act
CCCc1[nH]nc2c1C1(CCN(C(=O)OCc3ccccc3)CC1)C(C#N)=C(N)O2 | 7 | 27 | 13 | -9 | -27
CCCCNc1cc(NC(C)=O)cc2cc(OC)c(OC)cc12 | · | 70 | 76* | -4 | -70
CC(C)N(Cc1ccccc1)C(=O)COC(=O)/C=C/c1cnc2ccccc2n1 | -1 | 1 | 63* | -2 | -1
Cc1ccc(OCc2cc(C(=O)N3CCN(C)C[C@@H]3c3ccccc3)no2)cc1C | -1 | 52 | 56* | 113* | -52
Cc1cccc(/C=N/N2CCN(c3ccccc3)CC2)c1 | 20 | -28 | 28 | 100* | 28
C(=N\Nc1nc2ccccc2[nH]1)/c1cccs1 | 51* | -4 | 113* | 58 | 4
CCOC(=O)C1=CCN(S(=O)(=O)c2ccccc2C)C1c1ccc(C)cc1 (stereo not given) | 0 | · | · | · | ·
O=C(CNSc1ccc([N+](=O)[O-])cc1[N+](=O)[O-])OCc1ccccc1 | 7 | · | · | · | ·
Nc1c(C(=O)Nc2ccc3c(c2)OCCO3)nnn1Cc1ccccc1Cl | 25 | 40 | 47 | 145* | -40
CCCCN1C(=O)C(=O)c2cc(Cl)ccc21 | -15 | -10 | · | -22 | 10
O=C(Nc1ccccc1Cl)c1ccc2c(=O)n3c(nc2c1)CCC3 | 51* | 15 | · | 71 | -15
CN(C)c1ccc2c(c1)C(=NO)c1ccccc1-2 | · | -19 | · | 50 | 19
COc1ccc(C2=Nc3ccccc3N(C(=O)Cc3cc(OC)cc(OC)c3)C2C(=O)NC(C)(C)C)cc1 (stereo not given) | 2 | · | · | · | ·
C/C(=N\NC(=O)c1cccs1)c1ccc2ccccc2c1 | 9 | 39 | 38 | 66 | -39
O=C1CC2(CCN1)CCN(Cc1ccccc1)CC2 | -2 | -17 | 1 | -2 | 17
N/C(=N\OC(=O)c1ccc(Br)cc1)c1ccncc1 | 12 | -14 | 31 | 98* | 14
O=C(Nc1ccc(NC(=O)c2cccs2)c(Cl)c1)c1cccs1 | 17 | 33 | 69* | 52 | -33
COc1cc(OC)c(NC(=O)c2c(-c3ccccc3)noc2C)cc1Cl | · | 67 | 2 | 14 | -67
Cc1cc(/C=C2/NC(=O)N(c3ccccc3)C2=O)c(C)n1-c1cccnc1 | 37* | 7 | -4 | 50 | -7
O=C(O)c1ccc(N/N=C/c2ccc(-c3ccccc3)cc2)cc1 | 1 | -4 | 8 | 92* | 4
O=C(c1ccco1)N(Cc1ccc([N+](=O)[O-])cc1)c1ccc(Br)cc1 | · | -19 | 57* | · | 19
COc1ccc(C(=O)Nc2ccc(NC(=O)c3ccccc3OC)nc2)cc1 | 0 | 79* | 6 | 1 | -79
CC(C)CCN=CC1=C(O)CC(c2ccccc2)CC1=O (stereo not given) | -2 | -5 | 67* | 0 | 5
O=C(c1ccc(Cl)cc1)c1cnc(-c2ccc(Cl)cc2)s1 | · | -7 | 13 | 73 | 7
COc1cc(C(=O)Nc2nccs2)ccc1OCc1c(C)noc1C | 0 | 76* | -2 | 10 | -76
SMILES | Wnt act | SR-BI HDL uptake | HSF1 activator | MITF act | SR-BI DiI-HDL act
COc1cccc(C(=O)Oc2c(Br)cc(Br)cc2/C=N/NC(=O)c2cc(C)[nH]n2)c1 | -3 | 103* | · | -38 | -103
COc1ccc(C)cc1NC(=O)NNC(=O)c1ccoc1C | -1 | 0 | -1 | 10 | 0
Cc1ccc2c(Cl)c(C(=O)Nc3cc(C)on3)sc2c1 | 42* | 15 | -44 | 53 | -15
Fc1ccc2nc(-c3ccc(CN4CCC(c5nc6ccccc6[nH]5)CC4)cc3)c(-c3ccccc3)nc2c1 | -13 | · | · | · | ·
O=[N+]([O-])c1ccc(CSc2nnc(SCc3ccc(Cl)cc3)s2)cc1 | 0 | -11 | 56* | 20 | 11
Cn1c2ccccc2c2ccc3c(c21)C(=O)C=CC3=O | -1 | 20 | · | -90 | -20
O=c1c2c(nc3cc(-c4ccc(F)cc4)[nH]n13)CCCC2 | · | 1 | -7 | 10 | -1
CCc1ccccc1Oc1nc(NCc2ccccc2)nc2ccsc12 | -2 | · | · | · | ·
COc1cc(/C=N/Nc2ccccc2[N+](=O)[O-])cc(OC)c1O | 19 | 79* | 31 | 4 | -79
Cc1cc(C(=O)COC(=O)c2cccc(S(=O)(=O)N(C)C)c2)c(C)n1CC1CCCO1 (stereo not given) | 37* | 13 | · | ? | -13
COc1ccc2[nH]c3c(c2c1)CCN1C(=O)C(CC(=O)NC/C=C(\C)CCC=C(C)C)C[C@H](C(=O)N(C(C)C)C(C)C)[C@@]31C (stereo not given in full) | 6 | 26 | · | -9 | -26
CS(=O)(=O)N1CCCCC1c1cc(C(=O)NCc2ccc(Cl)c(Cl)c2)no1 (stereo not given) | -2 | · | · | · | ·
CC(C)(C)C(=O)Nc1cc2nn(-c3ccccc3)nc2cc1Cl | · | 17 | · | -84 | -17
CCN(CC(=O)Nc1c(F)cccc1F)C(=O)CNC(=O)c1cccs1 | 38* | 1 | 7 | -11 | -1
COc1ccc(Br)cc1CNC(=O)c1ccc2c(c1)N(C)CCS2 | 0 | 68 | 11 | 9 | -68
CCCC[C@@H]1Cc2[nH][nH]c(=O)c2[C@H](c2ccc(C(C)C)cc2)O1 | -5 | · | · | · | ·
C=CCCC1CN(Cc2ccc(OC)cc2)S(=O)(=O)c2c(cccc2N2CCCC2)O1 (stereo not given) | -4 | · | · | · | ·
O=C(COc1ccc(Br)cc1)Nc1ccc(-c2nnc(-c3ccco3)o2)cc1 | · | -18 | 51* | 28 | 18
Cc1nc(Nc2nc3ccccc3o2)nc(C)c1C(=O)Nc1ccc(F)cc1 | 43* | -1 | 16 | -8 | 1
O=C(COC(=O)c1ccc(S(=O)(=O)N2CCCC2)cc1)Nc1ccccc1Cl | -1 | · | · | · | ·
Cc1ccc(-c2nnc(Nc3ccccc3)o2)cc1 | -1 | -8 | -25 | -4 | 8
COc1ccc(Cl)cc1NC(=O)CSc1nnc(C2CC2)n1N | -2 | -17 | · | 1 | 17
CC(=O)Nc1ccc(-c2ccnc3c2CC(C(=O)NCc2ccco2)O3)cc1 (stereo not given) | -15 | · | · | · | ·
C[C@H]1Cn2cnc(C(=O)N3CCN(c4ccccc4)CC3)c2C(=O)N1 | -3 | · | · | · | ·
CC(NC(=O)c1c(N)[nH]c(C(=O)c2ccc(Cl)cc2)c1-c1ccc(Br)cc1)c1cccc2ccccc12 (stereo not given) | -9 | · | · | · | ·
CCN(CC)S(=O)(=O)c1ccc(S(=O)(=O)N(CC(=O)Nc2ccccc2)CC2CCCO2)cc1 (stereo not given) | · | 9 | 5 | 11 | -9
CC(Nc1ccc(Cl)cc1)c1cc(Cl)ccc1O (stereo not given) | · | -373 | 1 | -5 | 373*
O=C(CSc1nnc(-c2ccc(F)cc2)c2ccccc12)Nc1ccccc1 | -10 | 38 | 83* | 15 | -38
O=C1/C(=C/c2ccc(N3CCOCC3)o2)SC(=Nc2ccccc2)N1CCc1c[nH]c2ccccc12 | · | 87* | 8 | -55 | -87
O=[N+]([O-])c1ccccc1/C=C\C=N\N1CCN(c2ccccc2)CC1 | 25 | 33 | -10 | 13 | -33
